This is an account of results in ChEMBL document CHEMBL2046298, “Lead optimization of purine based orally bioavailable Mps1 (TTK) inhibitors” (Bioorg Med Chem Lett, 2012).

Data set [1] is described as follows: Oral bioavailability in CD-1 mouse at 10 mg/kg. The note with it: in vivo. The data set is classed as ADME, organism-based. In a few lines:
(§1)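 CD-1 mice given 10 mg/kg orally in a DMA/PEG 400 solution formulation; matched IV arm at 2.5 mg/kg in DMA/PEG 400 for %F.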

A short description of data set [2]: Cmax in CD-1 mouse at 10 mg/kg, po. The data set is classed as ADME, organism-based. Details: dose 10 mg/kg, route oral. Particulars: in vivo. In a few lines: as §1
Data set [3] is described as follows: Plasma concentration in CD-1 mouse at 10 mg/kg, po measured at 8 hrs. The data set is classed as ADME, organism-based. Details: dose 10 mg/kg, route oral. In a few lines: (§2)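 Abbreviated PK screen: CD-1 mice dosed orally at 10 mg/kg in DMA/PEG 400 solution; plasma levels determined at 4 and 8 h post-dose.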
Data set [4] in a line: AUC in CD-1 mouse at 10 mg/kg, po. Particulars: plasma. The arrangement: dose 10 mg/kg, route oral. The data set is classed as ADME, organism-based. The procedure, abridged:
as §1

Data set [5] is described as follows: Plasma concentration in CD-1 mouse at 10 mg/kg, po measured at 4 hrs. Format: ADME, organism-based. The arrangement: dose 10 mg/kg, route oral. In a few lines:
as §2

Data set [6] in a line: Apparent permeability of the compound by PAMPA. The data set is classed as ADME. On the technique in general: In PAMPA a lipid-coated filter parts donor from acceptor wells.

For orientation: bioavailability means the share of a dose that reaches the circulation, judged against a reference dose that is usually intravenous. A high value points to much systemic uptake. `Cc1cc(N2CCOCC2)ccc1Nc1nc(NC2CCCCC2)c2nc[nH]c2n1` came in with a bioavailability in data set [1] of 20%.

The term Cmax denotes the highest concentration seen after dosing. Broadly, the AUC is the area under the concentration-time curve, a measure of exposure. In data set [2], `COc1cc(N2CCN(S(=O)(=O)CCCN3CCOCC3)CC2)ccc1Nc1nc(NC2CCCCC2)c2nc[nH]c2n1` yielded a maximum concentration (Cmax) of 1000 nM. The molecule also gave a bioavailability in data set [1] of 17.9%. Besides, the concentration at 8 h in data set [3] turned out to be 17.5 ng/mL. Moreover, the AUC in data set [4] was determined as 1730 ng·h/mL. The molecule further came in with a concentration at 4 h in data set [5] of 156 ng/mL.

Take `COc1cc(N2CCN(C(=O)N3CCN(C)CC3)CC2)ccc1Nc1nc(NC2CCCCC2)c2[nH]cnc2n1`: the Papp result in data set [6] is given as “impermeable”.

`COc1cc(N2CCN(Cc3ccccn3)CC2)ccc1Nc1nc(NC2CCCCC2)c2nc[nH]c2n1` yielded a concentration at 8 h in data set [3] of 2.9 ng/mL. Also, the concentration at 4 h in data set [5] is 66.3 ng/mL.

On to `COc1cc(N2CCN(C(=O)N3CCC(O)C3)CC2)ccc1Nc1nc(NC2CCCCC2)c2nc[nH]c2n1` (stereo not drawn), for which, in data set [6], the Papp entry is “impermeable”.

In turn, `COc1cc(N2CCC(N3CCOCC3)CC2)ccc1Nc1nc(NC2CCCCC2)c2nc[nH]c2n1` came in with a Cmax in data set [2] of 2600 nM. Further, the bioavailability in data set [1] worked out at 31%. The molecule further had a concentration at 8 h in data set [3] of 44.2 ng/mL. The same molecule returned an AUC in data set [4] of 1710 ng·h/mL. Also, the concentration at 4 h in data set [5] was 105 ng/mL.

For the molecule `COc1cc(N2CCC(C(=O)N3CCOCC3)CC2)ccc1Nc1nc(NC2CCCCC2)c2nc[nH]c2n1`, the concentration at 8 h in data set [3] was 1.68 ng/mL. Besides, in data set [5], the concentration at 4 h came out at 16.7 ng/mL.

In data set [2], `COc1cc(N2CCC(CN3CCOCC3)CC2)ccc1Nc1nc(NC2CCCCC2)c2nc[nH]c2n1` came in with a Cmax of 2600 nM. The bioavailability in data set [1] was above 83%. Besides, the concentration at 8 h in data set [3] was 187 ng/mL. In addition, the exposure (AUC) in data set [4] was determined as 10700 ng·h/mL. This molecule also displayed a concentration at 4 h in data set [5] of 435 ng/mL.

In data set [2], `COc1cc(N2CCC(CC(=O)N3CCOCC3)CC2)ccc1Nc1nc(NC2CCCCC2)c2nc[nH]c2n1` registered a peak concentration (Cmax) of 1400 nM. In data set [1], this molecule returned a bioavailability of 23.1%. The concentration at 8 h in data set [3] came out at 20.9 ng/mL. The same molecule showed an AUC in data set [4] of 1650 ng·h/mL. This molecule showed a concentration at 4 h in data set [5] of 97 ng/mL.

`COc1cc(N2CCC(CC(=O)N3CCN(C)CC3)CC2)ccc1Nc1nc(NC2CCCCC2)c2[nH]cnc2n1` gave a maximum concentration (Cmax) in data set [2] of 300 nM. This molecule also showed a bioavailability in data set [1] of 6.9%. In data set [3], this molecule showed a concentration at 8 h of 39.9 ng/mL. The molecule further gave an AUC in data set [4] of 547 ng·h/mL. Further, the concentration at 4 h in data set [5] was found to be 180 ng/mL.

Turning to `COc1cc(N2CCC(CC(=O)N3CCC(N(C)C)C3)CC2)ccc1Nc1nc(NC2CCCCC2)c2nc[nH]c2n1` (stereo not drawn), the Papp entry in data set [6] is given as “impermeable”.

As to `COc1cc(N2CCC(CC(=O)N3CCCC3)CC2)ccc1Nc1nc(NC2CCCCC2)c2nc[nH]c2n1`, the highest level in data set [2] (Cmax) was 1800 nM. The molecule further gave a bioavailability in data set [1] of 36%. In data set [3], the concentration at 8 h is 69.2 ng/mL. For the same molecule, the area under the curve (AUC) in data set [4] was found to be 1770 ng·h/mL. The same molecule showed a concentration at 4 h in data set [5] of 138 ng/mL.
